This is a sample that favours compounds with a hit; in the whole collection about 4.3% have one here.
FLuc act counter: FLuc activators, initial screening, artefact control for FLuc-dependent activation tests, biochemical, ATPlite luminescence | Luciferin 4-monooxygenase (Photinus pyralis), P08659 | ATPlite luciferase biochemical, 10 min; 0 = ATP-free wells, 1 = DMSO control | activation factor at 10 µM | 200,000 tested, under 10 active | AID 1027, 2008;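 active = luciferase activation factor, scaled between plate controls, of at least 2 with compound at 10 µM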
Target sequence (P08659 whole entry, looked up): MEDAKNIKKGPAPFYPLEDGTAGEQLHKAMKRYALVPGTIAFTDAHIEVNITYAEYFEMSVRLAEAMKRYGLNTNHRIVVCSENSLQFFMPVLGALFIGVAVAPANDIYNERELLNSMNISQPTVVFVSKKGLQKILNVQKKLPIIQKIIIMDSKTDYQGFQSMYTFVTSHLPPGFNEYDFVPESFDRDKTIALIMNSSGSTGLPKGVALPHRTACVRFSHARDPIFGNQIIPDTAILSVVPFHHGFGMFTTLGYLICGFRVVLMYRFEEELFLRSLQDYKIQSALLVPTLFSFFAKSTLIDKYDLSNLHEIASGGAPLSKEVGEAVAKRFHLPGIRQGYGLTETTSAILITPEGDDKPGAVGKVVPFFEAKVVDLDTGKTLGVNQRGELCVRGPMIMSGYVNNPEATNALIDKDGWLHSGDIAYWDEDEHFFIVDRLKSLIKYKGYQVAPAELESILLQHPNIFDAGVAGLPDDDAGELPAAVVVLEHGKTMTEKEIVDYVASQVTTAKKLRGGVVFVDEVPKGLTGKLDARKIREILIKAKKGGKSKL
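assay system = Luciferase/luciferin detection reagent, cell-free biochemical luciferase assay | also added = ATP substrate | times = 10 min post-reagent at room temperature | measured by = luminescence from luciferase reaction | measure = luciferase activation, seen as luminescence increase over controls | benchmarks = low control with PBS replacing ATP, high control enzyme plus ATP without compound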
APP 5'UTR act: activators of APP 5'UTR luciferase reporter, primary screen, SH-SY5Y cells | SH-SY5Y APP 5'UTR luciferase reporter, luminescence; zero percent = DMSO vehicle wells | activation, % at 2 µM | 190,000 compounds, 1% hits;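 active = activation above a set limit, based on mean plus 3 SD of controls, cut at about 140% in these data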
FLuc inh counter: firefly luciferase enzyme inhibitors, primary screen, artefact control for luciferase-based inhibitor screens, biochemical, luminescence, ATPLite; inhibition, % at 10 µM; Luciferin 4-monooxygenase (Photinus pyralis), P08659; 200,000 compounds, 1.5% hits; 10 min;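 active = inhibition above about 50% when tested at 10 µM, limit read from the data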
NF-kB expr up: activators of NF-kB expression in neurons, primary screen, cell-based, HTS | fold change at 12.5 µM | 190,000 compounds, 1.6% hits | AID 1239, 2008 | human neuronal cells, NF-kB reporter expression; hits give high values; in the data active = fold change above about 3.3
SDO1 yeast rescue: growth rescue of sdo1-depleted yeast, primary screen, S. cerevisiae, bone marrow failure model; 140,000 compounds, 0.21% hits; z-score at 10 µM; S. cerevisiae sdo1-depleted JHY4D growth rescue, OD600 30 h; hits give high values; pdr5 snq2 efflux-pump mutant strain;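 active = z-score above 3 at both the 24 hr and the 30 hr optical density reads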
STAT1 act: STAT1 signaling activators, primary screen, cell-based, HTS, luciferase reporter; NIH 3T3 STAT1-luciferase reporter, IFN-gamma, luminescence; 100% = IFN-gamma alone, no compound; activation (% of control), % at 5.5 µM; 200,000 compounds, 2.6% hits; AID 932, 2007;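 active = activation above the screen-wide mean activation plus 3 SD, cut at about 130% in these data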
Each line names hits and unclear results; the compound was inactive in the other large screens.

C(=N\Nc1nc2ccccc2[nH]1)/c1ccccn1	FLuc inh counter 96 (no result: SDO1 yeast rescue)
c1ccc2c(COn3nnc4ccccc43)cccc2c1	NF-kB expr up 3.4
CCOc1ccc2nc(NC(=O)CCn3cccc3)sc2c1	none
N#Cc1cnc(N)c(Br)c1	none (no result: SDO1 yeast rescue)
COC(=O)c1cccc(NC(=O)/C=C/c2ccc3c(c2)OCO3)c1	FLuc inh counter 69
Cc1cccc(NC(=O)CSc2nc(N)c(NC(=O)c3cccs3)c(=O)[nH]2)c1	none
O=C(Nc1ccc(N2CCCCC2)cc1)c1cncc(Br)c1	NF-kB expr up 4, STAT1 act 134
N#Cc1c(/N=C/c2ccco2)sc2c1CCCCC2	FLuc inh counter 94, STAT1 act 138
Nc1c(C(=O)NCc2ccco2)nnn1CC(=O)Nc1ccc2c(c1)OCO2	NF-kB expr up 4 (no result: SDO1 yeast rescue)
COc1ccc2[nH]c(=O)c(CN(CCc3ccccc3)C(C)=O)cc2c1	none
CC(=O)NCc1ccc(-c2nc3ccccc3s2)cc1	APP 5'UTR act 151, FLuc inh counter 64, STAT1 act 136 (no result: SDO1 yeast rescue)
COc1ccccc1-c1cc(N)n[nH]1	none
CCOc1ccc(OCc2ccc(C(=O)OCc3ccccn3)o2)cc1	NF-kB expr up 4.43
CCOc1ccc(NC(=O)c2ccc(NC(=O)COC(=O)Cc3ccc(OC)cc3)cc2)cc1	STAT1 act 136 (no result: SDO1 yeast rescue)
CCOc1ccc2nc(SCC(=O)c3ccc(Cl)s3)sc2c1	none
COc1ccc(-c2nnc(SCC(=O)c3ccc(C)o3)o2)cc1	none
O=C(CC1C(=O)NCCN1C(=S)Nc1ccccc1)Nc1ccc2c(c1)OCCO2 (stereo unspecified)	none
Cc1cccc(C(=O)O/N=C2\CCCc3ccccc32)c1	FLuc inh counter 81
CC(C)Cc1nnc(NC(=O)Nc2ccccc2)s1	STAT1 act 147 (no result: SDO1 yeast rescue)
COC(=O)CN1C(=O)S/C(=C/c2cc(C)n(C)c2C)C1=O	STAT1 act 130
Cc1cccc(N(C(=O)CCC(=O)Nc2nccs2)C(C(=O)NC(C)(C)C)c2ccc(O)cc2)c1 (stereo unspecified)	none (no result: SDO1 yeast rescue)
CC(C)c1ccc(NC(=O)c2cccc(Br)c2)cc1	STAT1 act 140.3 (no result: SDO1 yeast rescue)
O=C(Nc1cc(Cl)ccc1Cl)c1ccc(OC(=O)c2ccco2)cc1	none
COc1ccccc1NC(=O)c1csc2c1CCC(C)C2 (stereo unspecified)	none (no result: SDO1 yeast rescue)
O=C(NCc1ccco1)C1CCCN(S(=O)(=O)c2ccc(Cl)cc2)C1 (stereo unspecified)	none (no result: APP 5'UTR act)
COc1cc(/C=C2\SC(c3ccc(C)cc3)=NC2=O)cc(OC)c1O	none
CC(C)(C)c1csc(NC(=O)c2ccc(Cl)s2)n1	NF-kB expr up 3.6, STAT1 act 137
Cc1nc(NCc2ccco2)c2c3c(sc2n1)CCC3	STAT1 act 149.8
O=C(NC1CC1)C1=C[C@@H](c2csc3ccccc23)C[C@@H](OCc2ccc(CO)cc2)O1	none (no result: SDO1 yeast rescue)
O=C(NCc1ccccc1)c1cc(-c2ccco2)on1	none
O=C(CCCc1ccccc1)NCCC1=CCCCC1	STAT1 act 136 (no result: SDO1 yeast rescue)
CC(=Nc1ccc(C)cc1C)c1sc2ccccc2c1O	APP 5'UTR act 153.5, FLuc inh counter 84.8, NF-kB expr up 4.79, STAT1 act 142.6 (no result: SDO1 yeast rescue)
c1ccc(-c2csc(-c3ccncc3)n2)cc1	STAT1 act 132.7 (no result: SDO1 yeast rescue)
CC(=O)N(c1ccccc1)c1nnc(-c2cnc(C)cn2)s1	APP 5'UTR act 136.9, NF-kB expr up 3.48 (no result: SDO1 yeast rescue)
CCc1cc2c(=O)c(-c3ccc4c(c3)OCCO4)coc2cc1OC(=O)c1ccco1	APP 5'UTR act 141.0
COc1ccc(/C=C/C(=O)c2ccccc2O)cc1	NF-kB expr up 5
CC(=O)OCCCNc1cc(Sc2ccc(C)cc2)c2nonc2c1[N+](=O)[O-]	none
O=C(Nc1ccccc1)c1ccc(CSc2ccccn2)cc1	APP 5'UTR act 197, STAT1 act 133
Cc1ccc(C(=O)COC(=O)c2c(C)cc(=O)oc2C)cc1[N+](=O)[O-]	none
Cc1occc1-c1nc(-c2ccncc2)no1	none
CCc1nnc(NC(=S)Nc2ccccc2)s1	NF-kB expr up 3.3, STAT1 act 132 (no result: SDO1 yeast rescue)
CCCNC(=O)c1oc2ccc3c(c2c1C)C(=O)CC(C)(C)O3	APP 5'UTR act 190, FLuc inh counter 76, NF-kB expr up 5.1, STAT1 act 145
O=C(NCc1ccccn1)c1cccc(NS(=O)(=O)c2ccccc2F)c1	none
COc1cccc(NC(=O)C(=O)NCc2ccncc2)c1	STAT1 act 129 (no result: SDO1 yeast rescue)
CCC(C)c1ccc(NC(=O)c2cccnc2)cc1 (stereo unspecified)	NF-kB expr up 3.91, STAT1 act 133.0
CCN(CC)CC(=O)NCc1cc(-c2ccc(OC)cc2)no1	none
COc1ccc(CNC(=O)c2ccc3c(c2)N(C)C(=O)CS3=O)cc1 (stereo unspecified)	none
CC(=O)Oc1ccc(Cl)cc1/C=C/c1ccc2ccccc2n1	NF-kB expr up 7.3
COc1cc(-c2noc(-c3ccco3)n2)cc(OC)c1OC	none
CN(C(=O)CSc1nc2c(c(=O)[nH]1)CCC2)c1ccccc1	none (no result: SDO1 yeast rescue)
COc1cccc(CNC(=O)C2=C(C)C(=O)OC23CCC(C)CC3)c1 (stereo unspecified)	none
Cc1ccc(C(=O)N2c3ccccc3CC2C)o1 (stereo unspecified)	STAT1 act 148.5 (no result: SDO1 yeast rescue)
CCOc1cc(CNn2nnnc2N)cc(Cl)c1OCC(=O)NC(C)(C)C	none
O=C(Nc1ccc2oc(-c3ccncc3)nc2c1)c1ccccc1F	none
CCCc1cc(=O)[nH]c(SCc2cc(C(=O)OC)c(C)o2)n1	none
O=C(c1cnsn1)N1CCC(CO)(Cc2cccc(F)c2)CC1	STAT1 act 133.3 (no result: NF-kB expr up, SDO1 yeast rescue)
Cc1cc(C)c(NC(=O)c2ccccc2C(=O)c2ccccc2)c(C)c1	none (no result: SDO1 yeast rescue)
COc1cccc(NC(=S)NCc2ccncc2)c1	none
CC1CCN(c2nc3ccc(C(=O)O)cc3s2)CC1	FLuc inh counter 58, NF-kB expr up 6.7
Cc1nn(-c2ccccc2)c(C)c1/C=C/C(=O)OCC(=O)N(C)C1CCS(=O)(=O)C1 (stereo unspecified)	none (no result: SDO1 yeast rescue)
